The source of these data is ChEMBL document CHEMBL2396523, “The synthesis of isopropylidene mRNA cap analogs modified with phosphorothioate moiety and their evaluation as promoters of mRNA translation” (Bioorg Med Chem Lett, 2013).

The species named for one data set is Oryctolagus cuniculus. In words: Translational activity in Flexi rabbit reticulocyte lysate assessed as luciferase mRNA activity after 60 mins relative to m7GpppG. Format: functional. In outline: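 Luciferase mRNAs capped by in vitro transcription, added at several concentrations to rabbit reticulocyte lysate optimized for cap-dependent translation. Luminometry of luciferase activity 60 min after mRNA addition. Translation efficiency taken from slope of luciferase activity versus mRNA concentration, averaged over replicate experiments.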

Data set [1] can be described thus: Translational activity in human immature DC assessed as time point of maximal protein expression by bioluminescence assay. Format: functional. Put shortly: (§1)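 Luciferase-coding mRNAs made by T7 RNA polymerase in vitro transcription with the respective cap, electroporated into human immature dendritic cells. Luciferase activity measured over 72 h after electroporation, duplicate measurements. Mathematical modeling of the time course gave translational efficiency, time of maximal protein expression and total protein expression.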

In data set [2] the target is Eukaryotic translation initiation factor 4E (Mus musculus) (UniProt P63073). In words: Binding affinity to mouse eIF4E by fluorescence quenching assay. In outline:
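Murine eIF4E titrated with cap analog solution; intrinsic Trp fluorescence quenching recorded at 337 nm with excitation at 280 nm. Equilibrium association constant (KAS) of the cap analog–eIF4E complex derived from the titration curves.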

Data set [3] can be described thus: Drug degradation in aqueous buffer at pH 2 after 4.5 hrs by RP HPLC analysis. Format: physicochemical. The conditions noted are these: pH 2, 4.5 h. In outline:
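Isopropylidene removal done in aqueous buffer at pH 2, 37 °C, for 4.5 h. Reaction progress followed by RP HPLC.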

Data set [4] is described as follows: Translational activity in human immature DC assessed as total protein expression after 72 hrs by bioluminescence assay relative to m2 7,3'-OGpppG. Format: functional. In outline:
as §1

The species entered for another data set is Homo sapiens. Briefly: Translational activity in human immature DC assessed as luciferase mRNA activity after 72 hrs by bioluminescence assay relative to m2 7,3'-OGpppG. It is filed as functional. Put shortly: as §1

SMILES strings stand for the structures.

Chain of Eukaryotic translation initiation factor 4E (Mus musculus) (P63073 whole entry): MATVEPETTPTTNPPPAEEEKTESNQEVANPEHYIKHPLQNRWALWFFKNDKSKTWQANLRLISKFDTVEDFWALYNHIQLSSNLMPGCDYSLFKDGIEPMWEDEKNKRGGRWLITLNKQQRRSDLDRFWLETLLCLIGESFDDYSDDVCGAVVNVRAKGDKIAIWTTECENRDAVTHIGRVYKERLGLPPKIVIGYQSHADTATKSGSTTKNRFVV

Regarding `CO[C@H]1[C@@H](O)[C@H](n2c[n+](C)c3c(O)nc(N)nc32)O[C@@H]1COP(=O)(O)OP(=O)([O-])OP(=O)(O)OC[C@H]1O[C@@H](n2cnc3c(=O)[nH]c(N)nc32)[C@H](O)[C@@H]1O`, the Ratio in the data set filed under Oryctolagus cuniculus stood at 1.32. Besides, the TIME in data set [1] turned out to be 9.25 h. The Ka in data set [2] is 10.2 µM⁻¹.
`C[n+]1cn([C@@H]2O[C@H](COP(=O)([O-])OP(=O)(S)OP(=O)(O)OC[C@H]3O[C@@H](n4cnc5c(=O)[nH]c(N)nc54)[C@H](O)[C@@H]3O)[C@@H]3OC(C)(C)O[C@H]32)c2nc(N)nc(O)c21` (mixture of isomers; 2b) [listing 1 of 2 here]: the Stability result in data set [3] is “Stable”.
Take `C[n+]1cn([C@@H]2O[C@H](COP(=O)([O-])OP(=O)(S)OP(=O)(O)OC[C@H]3O[C@@H](n4cnc5c(=O)[nH]c(N)nc54)[C@H](O)[C@@H]3O)[C@@H]3OC(C)(C)O[C@H]32)c2nc(N)nc(O)c21` (mixture of isomers; 2b) [listing 2 of 2 here]: the Ratio in the data set filed under Oryctolagus cuniculus turned out to be 1.16; in data set [4] it was 0.97; in the data set listed under Homo sapiens, 1.08. For the same compound, in data set [1], the TIME came to 8.9 h. In data set [2], this compound showed a Ka of 9.2 µM⁻¹.
For the compound `C[n+]1cn([C@@H]2O[C@H](COP(=O)(O)OP(=O)([O-])OP(=O)(O)OC[C@H]3O[C@@H](n4cnc5c(=O)[nH]c(N)nc54)[C@H](O)[C@@H]3O)[C@@H]3OC(C)(C)O[C@H]32)c2nc(N)nc(O)c21`, the Ratio in the data set listed under Oryctolagus cuniculus amounted to 0.8. In addition, the Ka in data set [2] stood at 2.9 µM⁻¹.
`C[n+]1cn([C@@H]2O[C@H](COP(=O)([O-])OP(=O)(S)OP(=O)(O)OC[C@H]3O[C@@H](n4cnc5c(=O)[nH]c(N)nc54)[C@H](O)[C@@H]3O)[C@@H]3OC(C)(C)O[C@H]32)c2nc(N)nc(O)c21` (mixture of isomers; 2a): the Ratio in the data set filed under Oryctolagus cuniculus came to 1.33; in data set [4], 1.62; in the data set listed under Homo sapiens, 1.23. Moreover, the TIME in data set [1] stood at 11.1 h. In data set [2], this compound had a Ka of 5.6 µM⁻¹.
